Experimental data: ChEMBL document CHEMBL1157875, “Thiosemicarbazones, semicarbazones, dithiocarbazates and hydrazide/hydrazones: anti-Mycobacterium tuberculosis activity and cytotoxicity” (Eur J Med Chem, 2010)
≈ marks a conversion by molar mass, not a printed value.

Test system: Mycobacterium tuberculosis
Assay: Antimycobacterial activity against Mycobacterium tuberculosis H37Rv after 7 days by resazurine microtiter assay
Format: functional
Details: 168 h
Method in brief: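 M. tuberculosis broth microdilution (REMA). Compounds dissolved as DMSO stocks and diluted in Middlebrook 7H9 broth with OADC enrichment. Culture and compounds combined in 96-well plates, in triplicate, incubated 7 days at 37 °C. Resazurin then added; fluorescence read at 530 nm excitation, 590 nm emission. Isoniazid run on every plate as standard.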

Question: Which MIC does the source give for `S=C(N/N=C(/C(=N/NC(=S)Nc1ccccc1)c1ccccc1)c1ccccc1)Nc1ccccc1` here?
Answer: 49.1 µM (≈ 25 µg/mL)

Question: Which MIC does the source give for `O=C(N/N=C(/C(=N/NC(=O)c1ccncc1)c1ccccc1)c1ccccc1)c1ccncc1` here?
Answer: 27.9 µM (≈ 12.5 µg/mL)

Question: With `O=C(N/N=C/c1ccccn1)c1ccccc1O` as the compound, how does the MIC read?
Answer: ≥ 1040 µM

Question: Which MIC does the source give for `C/C(=N\NC(=S)N1CCCCCC1)c1ccccn1` here?
Answer: ≥ 181 µM

Question: Which MIC does the source give for `C/C(=N\NC(=S)Nc1ccccc1)c1ccccn1` here?
Answer: 57.7 µM (≈ 15.6 µg/mL)

Question: For `O=C(N/N=C/c1ccccc1O)c1ccccc1O`, which MIC is on record?
Answer: 122 µM (≈ 31.3 µg/mL)

Question: With `C/C(=N\NC(N)=S)c1ccccn1` as the compound, how does the MIC read?
Answer: 161 µM (≈ 31.3 µg/mL)

Question: For `CNC(=S)N/N=C(\C)c1ccccn1`, which MIC is on record?
Answer: 37.5 µM (≈ 7.8 µg/mL)

Question: For `CCNC(=S)N/N=C(\C)c1ccccn1`, which MIC is on record?
Answer: 14.1 µM (≈ 3.13 µg/mL)

Test system: J774
Assay: Cytotoxicity against mouse J774 cells after 24 hrs by resazurin assay
Format: cell-based
Details: J774, 24 h
Method in brief: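 J774 macrophages grown to confluence at 37 °C in 5% CO2, then seeded at 1 × 10^5 cells/mL and allowed 24 h to adhere. Resazurin added for 6 h; fluorescence read at 530 nm excitation, 590 nm emission.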

Question: Which IC50 does the source give for `S=C(N/N=C(/C(=N/NC(=S)Nc1ccccc1)c1ccccc1)c1ccccc1)Nc1ccccc1` here?
Answer: 2460 µM

Question: For `O=C(N/N=C(/C(=N/NC(=O)c1ccncc1)c1ccccc1)c1ccccc1)c1ccncc1`, which IC50 is on record?
Answer: 349 µM

Question: With `O=C(N/N=C/c1ccccn1)c1ccccc1O` as the compound, how does the IC50 read?
Answer: 1300 µM

Question: With `C/C(=N\NC(=S)N1CCCCCC1)c1ccccn1` as the compound, how does the IC50 read?
Answer: 4520 µM

Question: Which IC50 does the source give for `O=C(N/N=C/c1ccccc1O)c1ccccc1O` here?
Answer: 1220 µM

Question: For `CCNC(=S)N/N=C(\C)c1ccccn1`, which IC50 is on record?
Answer: 2810 µM

Test system: not listed separately
Assay: Selectivity index, ratio of IC50 for mouse J774 cells to MIC for Mycobacterium tuberculosis H37Rv
Format: functional
Details: not given

Question: Which “Selectivity Index” value does the source give for `S=C(N/N=C(/C(=N/NC(=S)Nc1ccccc1)c1ccccc1)c1ccccc1)Nc1ccccc1` here?
Answer: 50

Question: For `O=C(N/N=C(/C(=N/NC(=O)c1ccncc1)c1ccccc1)c1ccccc1)c1ccncc1`, which “Selectivity Index” value is on record?
Answer: 12.5

Question: With `O=C(N/N=C/c1ccccn1)c1ccccc1O` as the compound, how does the “Selectivity Index” value read?
Answer: <=1.25

Question: With `C/C(=N\NC(=S)N1CCCCCC1)c1ccccn1` as the compound, how does the “Selectivity Index” value read?
Answer: <=25

Question: Which “Selectivity Index” value does the source give for `O=C(N/N=C/c1ccccc1O)c1ccccc1O` here?
Answer: 10

Question: For `CCNC(=S)N/N=C(\C)c1ccccn1`, which “Selectivity Index” value is on record?
Answer: 200
